pIC50: −log10 of the molar value. Calls of active or inactive are those of the source. The rule behind the calls is not given here.
Each molecule was assayed against T1, Phosphatidylinositol 3,4,5-trisphosphate 5-phosphatase 2 (Mus musculus) (UniProt Q6P549) (assay: Inhibition of SHIP2 in mouse 3T3L1 cells assessed as reduction of TNF-alpha induced decrease in insulin-stimulated Akt phosphorylation at Thr308 at 10 uM treated for 15 mins after TNF alpha challenge for 16 hrs and prior to insulin stimulation measured after 2 hrs by Western blot analysis). Conditions: 3T3-L1.
T1 sequence (whole entry): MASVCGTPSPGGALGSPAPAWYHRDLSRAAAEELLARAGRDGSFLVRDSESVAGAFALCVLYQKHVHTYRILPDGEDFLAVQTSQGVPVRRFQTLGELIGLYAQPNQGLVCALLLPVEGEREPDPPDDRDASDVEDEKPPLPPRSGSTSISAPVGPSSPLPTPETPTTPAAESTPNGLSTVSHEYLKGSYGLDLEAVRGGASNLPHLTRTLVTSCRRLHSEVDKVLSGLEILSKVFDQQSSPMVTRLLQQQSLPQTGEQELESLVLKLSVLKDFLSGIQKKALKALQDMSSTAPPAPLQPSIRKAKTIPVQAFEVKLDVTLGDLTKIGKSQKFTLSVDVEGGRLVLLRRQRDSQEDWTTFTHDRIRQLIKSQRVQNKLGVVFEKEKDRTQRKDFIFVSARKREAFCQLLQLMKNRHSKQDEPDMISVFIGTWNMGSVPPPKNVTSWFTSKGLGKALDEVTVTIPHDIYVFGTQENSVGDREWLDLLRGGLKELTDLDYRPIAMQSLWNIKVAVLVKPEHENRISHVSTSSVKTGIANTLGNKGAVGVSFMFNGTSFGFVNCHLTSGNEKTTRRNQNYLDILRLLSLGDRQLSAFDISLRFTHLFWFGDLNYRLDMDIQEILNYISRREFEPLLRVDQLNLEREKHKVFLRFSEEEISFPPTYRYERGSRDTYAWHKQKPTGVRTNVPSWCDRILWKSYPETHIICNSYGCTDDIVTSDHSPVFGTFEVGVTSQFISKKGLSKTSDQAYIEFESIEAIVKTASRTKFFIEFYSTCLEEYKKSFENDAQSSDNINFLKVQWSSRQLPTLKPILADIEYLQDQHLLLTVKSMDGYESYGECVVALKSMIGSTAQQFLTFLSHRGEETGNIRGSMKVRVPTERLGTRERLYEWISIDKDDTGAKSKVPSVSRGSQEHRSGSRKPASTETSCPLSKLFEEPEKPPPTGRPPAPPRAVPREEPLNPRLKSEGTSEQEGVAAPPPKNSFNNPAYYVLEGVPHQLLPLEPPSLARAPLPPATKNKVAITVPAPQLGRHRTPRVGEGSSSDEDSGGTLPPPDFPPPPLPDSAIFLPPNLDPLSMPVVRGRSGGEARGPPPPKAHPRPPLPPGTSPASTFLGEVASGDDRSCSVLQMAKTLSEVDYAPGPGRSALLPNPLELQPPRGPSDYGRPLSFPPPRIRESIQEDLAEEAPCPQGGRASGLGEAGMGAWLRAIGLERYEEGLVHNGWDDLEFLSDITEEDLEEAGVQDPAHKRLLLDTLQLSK
Type: cell-based
Method in brief: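 3T3-L1 fibroblasts differentiated into adipocytes, then serum-starved 16 h with TNFα 20 ng/mL. Treated with compound 10 µM or 0.1% DMSO for 15 min, then stimulated with 17 nM insulin at 37 °C for 2 h. Cells lysed on ice at pH 7.5 and Thr308 phospho-Akt measured by western blot. Results given as fold change versus TNFα+insulin control. Mean ± SE.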

SMILES	inhibition
O=C(Cc1ccccc1)Nc1cc(OCc2ccc(F)cc2)ccn1	Active
O=C(Cc1c(F)cccc1F)Nc1cc(OCc2ccc(F)cc2)ccn1	Active
O=C(CCc1ccccc1)Nc1cc(COCc2ccccc2)ccn1	Active
O=C(CCc1ccccc1)Nc1cc(OCc2ccc(Cl)cc2)ccn1	Active
O=C(Cc1c(F)cccc1F)Nc1cc(COCc2ccc(F)cc2)ccn1	Active
O=C(Cc1ccccc1C(F)(F)F)Nc1cc(OCc2ccc(Cl)cc2)ccn1	Active
O=C(CCc1ccccc1)Nc1cc(COCc2ccc(Cl)cc2)ccn1	Active
O=C(Cc1ccc(F)cc1)Nc1cc(OCc2ccc(F)cc2)ccn1	Active
O=C(Cc1ccccc1)Nc1cc(COCc2ccc(Cl)cc2)ccn1	Active
O=C(CCc1ccccc1)Nc1cc(COCc2ccc(F)cc2)ccn1	Active
O=C(Cc1cc(F)cc(F)c1)Nc1cc(COCc2ccc(F)cc2)ccn1	Active

The molecules below were run against T2, Phosphatidylinositol 3,4,5-trisphosphate 5-phosphatase 2 (Homo sapiens, UniProt O15357) (assay: Inhibition of SHIP2 (unknown origin)). Conditions: not given.
T2 sequence (O15357 whole entry): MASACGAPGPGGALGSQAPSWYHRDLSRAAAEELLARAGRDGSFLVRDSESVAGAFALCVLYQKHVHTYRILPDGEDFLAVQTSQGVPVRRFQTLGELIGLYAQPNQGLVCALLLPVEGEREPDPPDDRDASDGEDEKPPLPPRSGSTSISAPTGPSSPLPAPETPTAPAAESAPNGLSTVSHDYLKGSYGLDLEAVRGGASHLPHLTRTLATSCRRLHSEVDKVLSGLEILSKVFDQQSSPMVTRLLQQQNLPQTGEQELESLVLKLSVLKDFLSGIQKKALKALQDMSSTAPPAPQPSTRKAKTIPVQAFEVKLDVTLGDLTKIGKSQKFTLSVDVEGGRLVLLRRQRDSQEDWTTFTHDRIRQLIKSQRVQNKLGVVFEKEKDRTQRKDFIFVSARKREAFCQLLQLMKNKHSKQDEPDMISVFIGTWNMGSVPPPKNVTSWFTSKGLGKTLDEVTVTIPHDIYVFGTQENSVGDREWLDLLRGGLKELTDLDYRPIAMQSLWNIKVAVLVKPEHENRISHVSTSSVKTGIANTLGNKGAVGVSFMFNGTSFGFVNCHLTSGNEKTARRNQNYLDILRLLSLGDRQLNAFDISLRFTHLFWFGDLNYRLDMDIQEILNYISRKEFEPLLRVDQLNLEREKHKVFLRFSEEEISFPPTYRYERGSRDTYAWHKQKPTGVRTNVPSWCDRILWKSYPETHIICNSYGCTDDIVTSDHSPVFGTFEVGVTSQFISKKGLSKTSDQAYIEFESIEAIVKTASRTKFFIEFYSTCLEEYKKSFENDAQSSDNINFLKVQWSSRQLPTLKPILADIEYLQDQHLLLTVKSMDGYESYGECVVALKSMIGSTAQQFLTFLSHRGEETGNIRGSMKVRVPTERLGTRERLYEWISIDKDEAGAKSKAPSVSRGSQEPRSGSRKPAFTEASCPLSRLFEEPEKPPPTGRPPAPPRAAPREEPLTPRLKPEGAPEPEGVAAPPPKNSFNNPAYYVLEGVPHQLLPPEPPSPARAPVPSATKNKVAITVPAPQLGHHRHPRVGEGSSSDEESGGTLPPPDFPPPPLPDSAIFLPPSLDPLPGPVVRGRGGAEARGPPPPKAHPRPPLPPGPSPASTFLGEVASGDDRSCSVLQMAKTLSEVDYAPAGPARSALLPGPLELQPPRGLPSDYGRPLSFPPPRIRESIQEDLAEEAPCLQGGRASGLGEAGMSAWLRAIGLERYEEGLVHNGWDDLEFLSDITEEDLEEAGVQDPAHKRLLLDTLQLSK

SMILES	pIC50
CC(C)N(CCNc1ccc(-c2cc(-c3ccc(F)cc3)n(-c3ccc(Cl)c(Cl)c3)n2)cn1)C(C)C	5.96
